Assay results: ChEMBL document CHEMBL4699443, “Position of lipidation influences anticancer activity of Smac analogs” (Bioorg Med Chem Lett, 2019)

Legend:
HCC1954 = assay: Antiproliferative activity against human HCC1954 cells assessed as growth inhibition after 48 hrs by PrestoBlue dye based fluorescence assay; type: functional, cell-based; conditions: HCC1954, 48 h
VCaP = assay: Antiproliferative activity against human VCap cells assessed as growth inhibition after 48 hrs by PrestoBlue dye based fluorescence assay; type: functional, cell-based
[1] = Tmax in C57BL/6 mouse at 10 mg/kg, sc by LC-MS analysis; type: ADME, organism-based; conditions: in vivo
Summary of the method: (§1)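 Mice individually weighed, then given a single SC dose of 10 mg/kg. Blood taken by retro-orbital bleeding at set time points. Plasma levels measured by triple-quadrupole LC/MS; plasma half-life derived from these levels.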

[2] = Cmax in C57BL/6 mouse at 10 mg/kg, sc by LC-MS analysis; type: ADME, organism-based; design: route subcutaneous, dose 10 mg/kg; conditions: in vivo; summary of the method: as §1
[3] = Drug level in C57BL/6 mouse plasma at 10 mg/kg, sc after 30 mins by LC-MS analysis; type: ADME, organism-based; conditions: in vivo, 0.5 h; summary of the method: as §1
T47D = assay: Antiproliferative activity against human T47D cells assessed as growth inhibition after 48 hrs by PrestoBlue dye based fluorescence assay; type: functional, cell-based
HepG2 = assay: Antiproliferative activity against human HepG2 cells assessed as growth inhibition after 48 hrs by PrestoBlue dye based fluorescence assay; type: functional, cell-based; conditions: HepG2, 48 h

Compound: CCCCCCCCCCCCCCCCS[C@H]1C[C@@H](C(=O)NCC(c2ccccc2)c2ccccc2)N(C(=O)[C@@H](NC(=O)[C@H](C)NC)C(C)(C)C)C1
- EC50 (HCC1954): 17.5 µM
- EC50 (VCaP): 8.9 µM

Compound: CCCCCCCCCCCCCCCc1cccc(O[C@H]2C[C@@H](C(=O)NC(c3ccccc3)c3ccccc3)N(C(=O)[C@@H](NC(=O)[C@H](C)NC)C(C)(C)C)C2)c1
- Tmax [1]: 15.5 h
- Cmax [2]: 3.9708 µM
- Cp [3]: 1985.4 fmol/µL

Compound: CCCCCCCCCCCCCCCc1cccc(O[C@H]2C[C@@H](C(=O)NCC(c3ccccc3)c3ccccc3)N(C(=O)[C@@H](NC(=O)[C@H](C)NC)C(C)(C)C)C2)c1
- EC50 (T47D): 9 µM
- EC50 (HepG2): 5.4 µM
